From ChEMBL document CHEMBL1129501 (J Med Chem, 1996)

Tests used:
[1] = target: T1, Phosphodiesterase 1 (Homo sapiens, UniProt P54750+Q01064+Q14123); assay: Antagonistic potency against calmodulin-dependent cyclic AMP phosphodiesterase relative to Idoxifene; assay type: functional; settings: Canis lupus familiaris
[2] = target: Estrogen receptor (Rattus norvegicus) (UniProt P06211+Q62986)
[3] = target: T1, Phosphodiesterase 1; assay: Inhibitory activity against calmodulin-dependent Phosphodiesterase was reported.; assay type: protein assay, Canis lupus familiaris
How it was run: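 Calmodulin-dependent cAMP phosphodiesterase, 8-[3H]-cAMP substrate. Tritiated AMP converted to adenosine with snake venom 5'-nucleotidase. Nucleosides separated from substrate on Dowex anion exchanger, eluted with 3 mM acetic acid. Basal calmodulin-independent activity measured with 1 mM EGTA. Compounds in DMSO at several concentrations. IC50 against calmodulin-dependent activity, mean of triplicates ± standard error.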

[4] = target: T1, Phosphodiesterase 1; assay: Antagonistic potency against calmodulin-dependent cyclic AMP phosphodiesterase relative to 4-Iodotamoxifen; assay type: functional; settings: Canis lupus familiaris

Row | Relative potency [1] | Binding affinity [2] | IC50 [3] | Relative potency [4] | SMILES
1 | 0.9 | 0.4 | 1.6 µM | – | CC/C(=C(\c1ccc(I)cc1)c1ccc(OCCCCCCCCCCN2CCCC2)cc1)c1ccccc1
2 | 3 | 4 | 0.5 µM | – | CC/C(=C(\c1ccc(I)cc1)c1ccc(OCCCCCCN2CCCC2)cc1)c1ccccc1
3 | 1.4 | 23 | 1.1 µM | – | CC/C(=C(\c1ccc(I)cc1)c1ccc(OCCCN2CCCC2)cc1)c1ccccc1
4 | – | 8 | 0.4 µM | 5.8 | CC/C(=C(\c1ccc(I)cc1)c1ccc(OCCCCCCN(C)C)cc1)c1ccccc1
5 | 7.5 | 1.5 | 0.2 µM | – | CC/C(=C(\c1ccc(I)cc1)c1ccc(OCCCCCCCCCN2CCCC2)cc1)c1ccccc1
6 | – | 6 | 0.6 µM | 3.8 | CC/C(=C(\c1ccc(I)cc1)c1ccc(OCCCCCN(C)C)cc1)c1ccccc1
7 | – | 8 | 2 µM | 1.2 | CC/C(=C(\c1ccc(I)cc1)c1ccc(OCCCN(C)C)cc1)c1ccccc1
8 | – | 2 | 0.3 µM | 7.7 | CC/C(=C(\c1ccc(I)cc1)c1ccc(OCCCCCCCCN(C)C)cc1)c1ccccc1
9 | – | 8 | 2.3 µM | 1 | CC/C(=C(\c1ccc(I)cc1)c1ccc(OCCN(C)C)cc1)c1ccccc1
10 | – | 0.4 | 1.2 µM | 1.9 | CC/C(=C(\c1ccc(I)cc1)c1ccc(OCCCCCCCCCCN(C)C)cc1)c1ccccc1
11 | 7.5 | 3.5 | 0.2 µM | – | CC/C(=C(\c1ccc(I)cc1)c1ccc(OCCCCCCCCN2CCCC2)cc1)c1ccccc1
12 | – | – | 1.5 µM | – | CC/C(=C(\c1ccc(I)cc1)c1ccc(OCCN2CCCC2)cc1)c1ccccc1 [IDOXIFENE]
13 | 1.5 | 9 | 1 µM | – | CC/C(=C(\c1ccc(I)cc1)c1ccc(OCCCCN2CCCC2)cc1)c1ccccc1
14 | 1.9 | 8 | 0.8 µM | – | CC/C(=C(\c1ccc(I)cc1)c1ccc(OCCCCCN2CCCC2)cc1)c1ccccc1
15 | – | 25 | 2.2 µM | 1.1 | CC/C(=C(\c1ccc(I)cc1)c1ccc(OCCCCN(C)C)cc1)c1ccccc1
16 | 7.5 | 3 | 0.2 µM | – | CC/C(=C(\c1ccc(I)cc1)c1ccc(OCCCCCCCN2CCCC2)cc1)c1ccccc1
